NLRP3 yeast inh = NALP3 inhibition in yeast. AID 2825. Yeast reconstituted NLRP3/ASC/caspase-1, beta-gal luminescence, 24 h. hit rate 0.39% among 330,000. inhibition, % at 10 µM;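 active means inhibition of 50% or more; inactive means inhibition below 50%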
Calb FLC = C. albicans growth modulation with fluconazole. C. albicans CaCi-2 + fluconazole, Alamar Blue growth, 48 h. growth inhibition, % (test concentration not listed). hit rate 0.57% among 300,000. AID 1979;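 active means growth inhibition above about 58% in most replicates, limit read from the data, passing the limit was not always enough; inconclusive means exactly half the replicates above a set limit; inactive means most replicates below a set limit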;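 further: all wells also contain fluconazole at 8 µg/ml as a sub-toxic cotreatment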
T cruzi inh = blocks replication of Trypanosoma cruzi; hit rate 1.4% among 300,000; inhibition, % (no concentration beside the values); T. cruzi beta-gal in NIH3T3, luminescence, 90 h;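 active means mean inhibition across valid replicates above about 55%, limit read from the data; inconclusive means mean below that limit but half or more replicates reach it; inactive means mean below it, under half of replicates reach it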;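 further: signal also drops with host cell toxicity which is not excluded here; higher percent means less beta-gal luminescence so fewer parasites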
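System: Mouse NIH/3T3 fibroblasts infected with β-gal-expressing T. cruzi Tulahuen C4 | Quantity: NIH/3T3 cells, 5,000 per well | Reagent: 5000 reporter trypomastigotes per well | Dosing: Compound pinned at 50 nL/well, DMSO | Schedule: 3 h host attachment, then at least 90 h co-culture | Detection: GalScreen luminescence, 60 min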
NALP1 inh = blocks the NALP1 inflammasome reconstituted in yeast; inhibition, % at 10 µM; hit rate 0.61% among 280,000; S. cerevisiae NALP1/ASC/caspase-1 growth, X-gal OD620, 72 h; in the data active means inhibition mostly above about 24%, no sharp cut-off; inactive means mostly below about 32%
L major viab = reduces viability of Leishmania major promastigotes; resazurin fluorescence viability; AID 1063; inhibition, % at 10 µM; hit rate 9% among 200,000; in the data active means inhibition above about 50%;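 further: promastigotes grown with compound for 44 hours at 28 °C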
PolyA inh = blocks polyadenylation in yeast reporter cells; activity score, % at 12 µM; hit rate 0.02% among 300,000; S. cerevisiae SKY197-pL101 polyadenylation reporter, beta-gal luminescence; efflux-impaired pdr1/pdr3 knockout yeast; score 100 = 6 SD above DMSO;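 active means lowest replicate activity score at least 50, where 100 means six control SD above control mean; inconclusive means lowest score under 50 but half or more replicates reach 50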;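 further: yeast exposed to compound for 9 h at 30 °C; higher score means more reporter readthrough which indicates perturbed polyadenylation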
Each line names hits and unclear results; the compound was inactive in the other large screens. The entries come from a sample that favours hits as a whole.

COc1ccc(-c2nnc(NC(=O)c3ccc([N+](=O)[O-])o3)o2)c(OC)c1	none (no result: L major viab)
CC(Nc1nc(-c2cccnc2)nc2ccccc12)c1ccc(F)cc1 (stereo not given)	T cruzi inh 56 (no result: L major viab)
Cc1cc(C(=O)N/N=C\c2cc(C(C)(C)C)ccc2O)n[nH]1	none (no result: L major viab)
COc1ccccc1N1CCN(CCCCCCOc2ccc(F)cc2)CC1	NALP1 inh 46
CCC(=O)c1ccc(OCC(O)CN(CCc2ccccc2)Cc2ccccc2)cc1 (stereo not given)	T cruzi inh inconclusive, L major viab 100
CCNCc1cc(OCC)c(OCC(=O)NCCc2ccccc2)cc1Cl	L major viab 99
CC(=O)Nc1ccc(OCC(O)Cn2c3ccccc3c3ccccc32)c(C)c1 (stereo not given)	T cruzi inh 56, L major viab 75
O=C(Nc1ccccc1)c1ccccc1OCc1ccc(F)cc1	none (no result: L major viab)
COc1ccc(CCNC(=O)C2CCN(S(=O)(=O)N3CCC4(CC3)OCCO4)CC2)cc1OC	none
COc1ccc(CCNC(=O)CCC(=O)Nc2ccc3nc(N4CCN(C)CC4)cc(C)c3c2)cc1OC	none
COC(C/C=C\[C@@H](O)COCc1ccccc1)OC	none (no result: NALP1 inh, L major viab)
CCOC(=O)c1cc2c(ccn2C)n1CC(=O)N1CCC(Cc2ccccc2)CC1	L major viab 95
COc1ccc(-n2c(SCCC#N)nnc2-c2cc(Cl)ccc2OC)cc1Cl	none (no result: NALP1 inh)
COC(=O)N/N=C/c1ccc(OC(=O)c2ccco2)c(OC)c1	none (no result: L major viab)
Cc1ccc(Cl)cc1N1CCN(Cc2nc3ccsc3c(=O)[nH]2)CC1	none
Cc1cc(C)nc(/N=C2\NC(=O)CC(C(=O)O)N2c2cccc(Cl)c2)n1 (stereo not given)	none
Oc1ccccc1-c1nc2cnccn2c1Nc1ccc2c(c1)OCCO2	L major viab 77.2
C/C(=N\NC(=O)c1c[nH]c2ccccc12)c1ccccn1	T cruzi inh 82, L major viab 100
COc1cc(NC(=O)CN2C(=O)NC(c3ccccc3)(c3ccccc3)C2=O)c(C)cc1[N+](=O)[O-]	none
COc1ccc([C@@H]2[C@@H]3C(=O)N(C(C)(C)C)C(=O)[C@@H]3[C@]3(Cc4ccc(Cl)cc4)C(=O)N(c4cccc(C)c4)C(=O)N23)cc1	none (no result: L major viab)
CCOC(=O)C1CCN(C(=O)C2CCN(S(=O)(=O)N3CCC4(CC3)OCCO4)CC2)CC1	none (no result: L major viab)
Cc1nnc(SCc2cc(=O)[nH]c(/N=C(\N)Nc3ccccc3)n2)s1	none (no result: L major viab)
CCCCc1cc(-c2n[nH]c(=S)o2)c2ccccc2n1	none (no result: L major viab)
Cn1nc(-c2ccccn2)nc2c(=O)n(C)c(=O)nc1-2	T cruzi inh 59, PolyA inh inconclusive (no result: NALP1 inh, L major viab)
Cc1ccc(F)c(CNC(=O)C2CCC(=O)N(CCN3CCOCC3)C2)c1F (stereo not given)	none (no result: L major viab)
CCN(CC)CC(O)COc1ccccc1C(=O)CCc1ccccc1 (stereo not given)	L major viab 95
Clc1ccccc1OCCCCn1ccnc1	T cruzi inh 62.9, L major viab 100.0
CCN(CC)c1ccc(/C=C/C(=O)c2cccnc2)cc1	Calb FLC 93
COc1ccccc1C(=O)Nc1cccc(NC(C)=O)c1	none
Cc1cccc(C)c1NC(=O)CN(C)C(=O)Cn1c(=O)cnc2ccccc21	NALP1 inh 30 (no result: L major viab)
COc1ccc(NS(=O)(=O)c2ccc(NC(=O)c3ccc(N(C)S(C)(=O)=O)cc3)cc2)c(OC)c1	L major viab 54.0
CCOC(=O)Cn1c(=NC(=O)c2ccc([N+](=O)[O-])s2)sc2ccccc21	L major viab 80
Cc1cc(=O)oc2cc(OCc3ccccc3)ccc12	none (no result: L major viab)
COc1ccc(CNc2nc3ccccc3n2CCN2CCCCC2)cc1	none
COCC(=O)NC1CC2CCCC(C1)N2Cc1ccccc1 (stereo not given)	Calb FLC inconclusive
CCOC(=O)c1ccc(NC(=O)Cn2nnc(-c3ccccc3F)n2)cc1	L major viab 61
Cc1ccc(S(=O)(=O)CC(C)N2CCOCC2)c(S(=O)(=O)CC(C)N2CCOCC2)c1 (stereo not given)	Calb FLC 103.0
C/C(=N\Nc1cccc2cccnc12)c1ccccn1	T cruzi inh 77, L major viab 51
Fc1cc(F)c(F)c(SCCc2ccncc2)c1F	none (no result: NALP1 inh)
CCC(C)n1c(SCC(=O)/C(C#N)=C(\C)N)nc2ccccc2c1=O (stereo not given)	none
CC1=C(C(=O)OCc2ccccc2)C(c2cccnc2)c2c(n(C)c(=O)n(C)c2=O)N1 (stereo not given)	L major viab 75
COc1ccccc1N/C(=N/c1nc(C)cc(C)n1)NC(C)=O	L major viab 61 (no result: NLRP3 yeast inh, Calb FLC, T cruzi inh, PolyA inh)
CC(=O)N1c2ccc3ccccc3c2C2C=CCC2C1c1ccc(Br)cc1 (stereo not given)	L major viab 97 (no result: NLRP3 yeast inh, Calb FLC, T cruzi inh, PolyA inh)
COC(=O)c1c(NC(=O)CC2Nc3ccccc3NC2=O)sc(C)c1C (stereo not given)	none
Cc1c(Cl)cccc1NC(=S)N1CCCN(Cc2ccc(F)cc2)C1	L major viab 89
CN1CCCCc2c1nc1ccccc1c2N (tested in a mixture with another compound)	L major viab 91.7
Cc1c(C(=O)N2CCc3ccccc32)oc2ccccc12	L major viab 81 (no result: NLRP3 yeast inh)
O=C(Nc1cccc(C(F)(F)F)c1)N(Cc1ccc(Cl)cc1)CC(O)C(F)(F)F (stereo not given)	L major viab 96
CCOc1ccc(S(=O)(=O)NCCCN2CCOCC2)c2ccccc12	L major viab 85.3
N#Cc1ccc(/C=C/C(=O)c2cccnc2)cc1	L major viab 101
COc1ccc(NC(=O)CN(c2ccc([N+](=O)[O-])cc2)S(=O)(=O)c2ccccc2)c(OC)c1	L major viab 75
CC1(C)Cc2cccc(OCC(=O)N3CCN(c4ccc(F)cc4)CC3)c2O1	none (no result: NALP1 inh, L major viab)
C=CCN1C(=O)CSC1=Nc1cccc(O)c1	none
CCN(CC)CC#CCC(O)(c1ccccc1)c1ccc(Br)cc1 (stereo not given)	none

Source: PubChem
